The results in this text go back to ChEMBL document CHEMBL1152541, “Staurosporine tethered peptide ligands that target cAMP-dependent protein kinase (PKA): optimization and selectivity profiling” (Bioorg Med Chem, 2009).

Assay [1] deals with Mitogen-activated protein kinase 14 (Homo sapiens) (UniProt Q16539). The assay can be described thus: Binding affinity to human p38alpha at 500 nM by cell-based competition binding assay relative to control in presence of DTT.
The target of assay [2] is T1, Tyrosine-protein kinase JAK3 (Homo sapiens) (UniProt P52333).
T1 sequence (whole entry): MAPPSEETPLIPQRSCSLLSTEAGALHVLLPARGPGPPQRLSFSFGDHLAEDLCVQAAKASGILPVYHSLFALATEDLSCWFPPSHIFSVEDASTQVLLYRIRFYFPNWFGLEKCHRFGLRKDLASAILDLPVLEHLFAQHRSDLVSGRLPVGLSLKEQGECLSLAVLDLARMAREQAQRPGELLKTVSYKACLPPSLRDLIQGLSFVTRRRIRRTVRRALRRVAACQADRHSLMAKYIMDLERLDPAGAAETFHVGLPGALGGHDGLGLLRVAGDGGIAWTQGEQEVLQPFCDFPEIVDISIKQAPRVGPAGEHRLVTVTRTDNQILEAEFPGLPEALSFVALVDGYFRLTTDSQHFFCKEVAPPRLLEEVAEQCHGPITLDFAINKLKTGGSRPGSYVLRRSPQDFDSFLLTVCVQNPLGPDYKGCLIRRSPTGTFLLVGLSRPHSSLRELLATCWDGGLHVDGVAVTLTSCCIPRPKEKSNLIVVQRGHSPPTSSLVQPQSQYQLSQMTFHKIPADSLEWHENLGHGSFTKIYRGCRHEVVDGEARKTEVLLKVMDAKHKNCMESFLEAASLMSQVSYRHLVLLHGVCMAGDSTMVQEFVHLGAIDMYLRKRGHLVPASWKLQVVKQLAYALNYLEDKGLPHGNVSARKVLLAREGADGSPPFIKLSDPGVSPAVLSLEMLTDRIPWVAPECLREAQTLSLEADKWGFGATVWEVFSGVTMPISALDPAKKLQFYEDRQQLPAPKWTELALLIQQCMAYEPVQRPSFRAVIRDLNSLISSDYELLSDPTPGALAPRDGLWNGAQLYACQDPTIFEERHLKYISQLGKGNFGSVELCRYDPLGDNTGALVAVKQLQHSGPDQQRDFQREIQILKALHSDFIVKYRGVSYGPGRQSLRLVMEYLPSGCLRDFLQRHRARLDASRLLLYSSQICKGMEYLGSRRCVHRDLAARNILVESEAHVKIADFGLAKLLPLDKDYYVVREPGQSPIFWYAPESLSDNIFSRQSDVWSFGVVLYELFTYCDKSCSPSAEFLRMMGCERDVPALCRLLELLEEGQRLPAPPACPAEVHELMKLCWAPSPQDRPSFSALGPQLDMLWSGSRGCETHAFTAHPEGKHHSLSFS
The assay can be described thus: Binding affinity to human JAK3 kinase domain 2 at 200 nM by cell-based competition binding assay relative to control in presence of DTT. The procedure, abridged: (§1)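 Competition binding screen (Ambit) across a panel of 90 kinases, scoring test ligand displacement of each kinase's binding relative to control. The screen ran under reducing conditions with 7.5 mM DTT.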

The target in assay [3] is Mitogen-activated protein kinase 9 (Homo sapiens) (UniProt P45984). Kind of assay: Binding affinity to human JNK2 at 200 nM by cell-based competition binding assay relative to control in presence of DTT. The procedure, abridged:
as §1

In assay [4] the target is Platelet-derived growth factor receptor alpha (Homo sapiens) (UniProt P16234). The assay can be described thus: Binding affinity to human PDGFRalpha at 50 nM by cell-based competition binding assay relative to control in presence of DTT.
Assay [5] has as its target T2, TGF-beta receptor type-1 (Homo sapiens) (UniProt P36897).
T2 sequence (whole entry): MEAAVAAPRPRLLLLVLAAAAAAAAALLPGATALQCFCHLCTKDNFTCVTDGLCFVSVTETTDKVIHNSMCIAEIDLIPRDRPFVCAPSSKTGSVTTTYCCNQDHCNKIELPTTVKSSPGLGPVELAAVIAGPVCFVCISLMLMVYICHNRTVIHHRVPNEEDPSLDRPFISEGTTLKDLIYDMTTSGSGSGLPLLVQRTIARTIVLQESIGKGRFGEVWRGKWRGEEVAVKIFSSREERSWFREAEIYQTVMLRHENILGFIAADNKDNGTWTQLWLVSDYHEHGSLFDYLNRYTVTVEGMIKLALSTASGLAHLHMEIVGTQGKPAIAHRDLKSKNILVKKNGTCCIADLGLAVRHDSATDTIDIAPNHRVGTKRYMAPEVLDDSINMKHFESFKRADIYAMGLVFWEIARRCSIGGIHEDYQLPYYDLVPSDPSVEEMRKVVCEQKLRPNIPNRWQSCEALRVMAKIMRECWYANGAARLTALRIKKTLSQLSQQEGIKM
The assay can be described thus: Binding affinity to human TGFBR1 at 50 nM by cell-based competition binding assay relative to control in presence of DTT.

*1 amine or outer side, *2 acyl side, *3 side chain or, on linkers, in order; H or OH if unused. Where a SMILES comes first, the peptide text is derived from it. Bridges are numbered along the chain shown (N, C = ends). [ ]: non-standard residue; d: D form. The star is where a group is joined. Staurosporine = CO[C@@H]1[C@H](N(C)*)C[C@H]2O[C@]1(C)n1c3ccccc3c3c4c(c5c6ccccc6n2c5c31)C(=O)NC4; Suc = O=C(CCC(=O)[*:2])[*:1]; Dap = NC[C@H](N)C(=O)O; βAla = NCCC(=O)O

Mitogen-activated protein kinase 14 (Homo sapiens), sequence (Q16539 whole entry): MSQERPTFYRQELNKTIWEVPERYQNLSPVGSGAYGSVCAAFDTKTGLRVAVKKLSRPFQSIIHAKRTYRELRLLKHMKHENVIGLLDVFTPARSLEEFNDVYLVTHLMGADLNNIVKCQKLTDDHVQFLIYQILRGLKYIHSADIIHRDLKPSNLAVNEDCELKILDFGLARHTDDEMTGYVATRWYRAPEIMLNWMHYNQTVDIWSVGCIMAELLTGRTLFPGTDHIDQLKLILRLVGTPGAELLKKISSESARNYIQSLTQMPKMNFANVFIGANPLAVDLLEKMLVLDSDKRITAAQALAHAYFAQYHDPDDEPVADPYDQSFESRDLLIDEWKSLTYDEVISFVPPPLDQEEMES
Platelet-derived growth factor receptor alpha (Homo sapiens), sequence (P16234 whole entry): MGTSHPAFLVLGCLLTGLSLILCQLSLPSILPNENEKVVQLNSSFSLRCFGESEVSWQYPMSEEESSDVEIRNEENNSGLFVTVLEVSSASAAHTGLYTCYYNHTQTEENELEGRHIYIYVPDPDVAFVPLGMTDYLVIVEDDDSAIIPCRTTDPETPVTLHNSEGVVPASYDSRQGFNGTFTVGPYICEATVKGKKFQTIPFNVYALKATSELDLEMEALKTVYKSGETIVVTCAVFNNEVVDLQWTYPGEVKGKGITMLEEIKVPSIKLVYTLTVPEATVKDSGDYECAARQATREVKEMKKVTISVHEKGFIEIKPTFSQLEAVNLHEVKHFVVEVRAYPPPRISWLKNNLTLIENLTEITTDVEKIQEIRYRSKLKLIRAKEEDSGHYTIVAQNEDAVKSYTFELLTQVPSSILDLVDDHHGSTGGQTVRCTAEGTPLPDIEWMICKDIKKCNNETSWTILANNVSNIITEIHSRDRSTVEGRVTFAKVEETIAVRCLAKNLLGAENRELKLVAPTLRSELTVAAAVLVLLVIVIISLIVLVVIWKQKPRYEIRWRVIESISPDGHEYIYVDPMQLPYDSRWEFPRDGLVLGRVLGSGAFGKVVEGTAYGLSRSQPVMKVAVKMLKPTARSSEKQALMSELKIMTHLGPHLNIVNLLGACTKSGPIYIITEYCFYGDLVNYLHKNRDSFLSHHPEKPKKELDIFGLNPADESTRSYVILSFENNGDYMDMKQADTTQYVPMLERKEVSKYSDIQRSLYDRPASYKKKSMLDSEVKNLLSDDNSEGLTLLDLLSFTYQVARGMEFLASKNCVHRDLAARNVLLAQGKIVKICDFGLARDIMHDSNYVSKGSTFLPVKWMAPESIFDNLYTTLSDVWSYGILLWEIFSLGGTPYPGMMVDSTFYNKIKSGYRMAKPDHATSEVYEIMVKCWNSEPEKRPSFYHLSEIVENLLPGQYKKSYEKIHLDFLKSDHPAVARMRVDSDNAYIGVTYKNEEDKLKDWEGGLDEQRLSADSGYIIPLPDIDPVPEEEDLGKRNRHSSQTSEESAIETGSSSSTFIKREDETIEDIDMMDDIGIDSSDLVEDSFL
Mitogen-activated protein kinase 9 (Homo sapiens), sequence (P45984 whole entry, looked up): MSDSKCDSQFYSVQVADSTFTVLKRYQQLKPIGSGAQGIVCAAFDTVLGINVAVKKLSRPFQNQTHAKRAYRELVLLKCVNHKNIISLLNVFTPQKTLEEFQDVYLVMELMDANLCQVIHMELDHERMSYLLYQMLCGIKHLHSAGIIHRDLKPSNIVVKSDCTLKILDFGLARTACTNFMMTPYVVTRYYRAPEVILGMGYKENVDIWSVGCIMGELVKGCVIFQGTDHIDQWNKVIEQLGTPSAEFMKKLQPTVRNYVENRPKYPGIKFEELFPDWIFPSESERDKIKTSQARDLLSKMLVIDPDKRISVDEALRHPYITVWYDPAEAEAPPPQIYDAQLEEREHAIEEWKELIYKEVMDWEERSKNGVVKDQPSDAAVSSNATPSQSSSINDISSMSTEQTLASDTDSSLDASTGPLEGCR

With `CO[C@@H]1[C@H](N(C)C(=O)CCC(=O)NCCC(=O)NCCC(=O)NCCC(N)=O)C[C@H]2O[C@]1(C)n1c3ccccc3c3c4c(c5c6ccccc6n2c5c31)C(=O)NC4`, the Activity in assay [1] came out at 93%.
Consider `CO[C@@H]1[C@H](N(C)C(=O)CCC(=O)NCCC(=O)NCCC(=O)NCCC(=O)NCCC(=O)NCCC(=O)NCCC(=O)NCCC(=O)N[C@H]2CSSC[C@@H](C(=O)NCC(N)=O)NC(=O)CNC(=O)[C@H](Cc3ccccc3)NC(=O)[C@H](C(C)C)NC(=O)[C@H](CCCNC(=N)N)NC(=O)[C@H](Cc3ccccc3)NC(=O)[C@H](C(C)C)NC2=O)C[C@H]2O[C@]1(C)n1c3ccccc3c3c4c(c5c6ccccc6n2c5c31)C(=O)NC4` ({Staurosporine-Suc-βAla-βAla-βAla-βAla-βAla-βAla-βAla}-CVFRVFGCG-NH2; disulfide 1-8), for which the Activity in assay [2] was 4.6%; in assay [3], 89%.
On to `CO[C@@H]1[C@H](N(C)C(=O)CCC(=O)NCCC(=O)NCCC(=O)NCCC(=O)NCCC(=O)NCCC(=O)NCCC(=O)NCCC(=O)N[C@H]2CNC(=O)C[C@@H](C(N)=O)NC(=O)CNC(=O)[C@H](Cc3ccccc3)NC(=O)[C@H](C(C)C)NC(=O)[C@H](CCCNC(=N)N)NC(=O)[C@H](Cc3ccccc3)NC(=O)[C@H](C(C)C)NC2=O)C[C@H]2O[C@]1(C)n1c3ccccc3c3c4c(c5c6ccccc6n2c5c31)C(=O)NC4` ({Staurosporine-Suc-βAla-βAla-βAla-βAla-βAla-βAla-βAla}-[Dap]VFRVFGD-NH2; lactam 1-8), for which the Activity in assay [4] and in assay [5] was 100% each time.
